Data as given in the RNAGym collection of RNA variant scans (doi:10.1126/science.aae0568).
Fewer inactive variants are shown than the library holds.

B1: tRNA (parent)
chain: GUUCCGUUGGCGUAAUGGUAACGCGUCUCCCUCCUAAGGAGAAGACUGCGGGUUCGAGUCCCGUACGGAACG

Variants of: B1
Assay: yeast fitness relative to wild type (ratio to wild type); higher = fitter; tRNA-Arg(CCU), competitive growth, 37 C, YPD
How it was run: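 Gene amplicons from the start population and from each of six end populations were read by 100-nucleotide paired-end sequencing. Those end populations came from pooled Saccharomyces cerevisiae strains carrying tRNA-Arg(CCU) gene variants at the native locus, competed in YPD at 37°C for 24 hours. Fitness relative to wild type was worked out from changes in genotype frequencies. Genotypes needed ≥ 100 starting reads, and estimates < 0.5 were set to 0.5.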

First: A21C G23A C49A C60G G63A
Second: A20U U28C
The yeast fitness of the first is lower: at most 0.5 for the first, 0.934 for the second.

Going from A21C C22G G38C G51C to A20U C27A, the yeast fitness rises from at most 0.5 to 0.717.

Compared with A20U C27U, A21C A37C A69U is lower in yeast fitness: 1.05 for the first, at most 0.5 for the second.

A21C C24A G39A and A21C U28G C33U C34U A43U G50A A69C cannot be ordered by yeast fitness: at most 0.5 for the first, at most 0.5 for the second.

Going from A21C G23U to A21G A36U U53A, the yeast fitness falls from 0.714 to 0.58.

Going from A20U C24G C31A G58C to A20U C34G G48C, the yeast fitness rises from 0.504 to 0.53.

Compared with A21G C22A G25A C46U U54A, A21C C29U C31G A43U is higher in yeast fitness: at most 0.5 for the first, 0.612 for the second.

Compared with A21G C24G C31A G44A, A21G A42C A43U G56C C66U is higher in yeast fitness: 0.571 for the first, 0.598 for the second.

Going from A21G C22A G56A A65C to A21G A57G C66G, the yeast fitness rises from 0.528 to 0.599.

A20U C31U C62A A69U and A21C A57U C62U cannot be ordered by yeast fitness: at most 0.5 for the first, at most 0.5 for the second.

Compared with A20U C62G, A20U C24G G63A A65U is lower in yeast fitness: 0.682 for the first, at most 0.5 for the second.

Compared with A21C C31A C33G A45G G48A, A21G C22U A37U A45G C46G C55A is lower in yeast fitness: 0.579 for the first, at most 0.5 for the second.

First: A21C C29G G51A
Second: A20U U54C G63U
The yeast fitness of the first is higher: 0.529 for the first, at most 0.5 for the second.

Going from A20U U47A U53C to A20U C30G A69U, the yeast fitness rises from 0.532 to 0.59.

A21C C22A C60U and A20U U28C C30U A43G cannot be ordered by yeast fitness: at most 0.5 for the first, at most 0.5 for the second.

A21C A36G G67C and A21C A37G C49A C60G C66A cannot be ordered by yeast fitness: at most 0.5 for the first, at most 0.5 for the second.

A21C A45C C49U C55G G56C and A20U G25C U35C C60G cannot be ordered by yeast fitness: at most 0.5 for the first, at most 0.5 for the second.

Going from A21C C34A G38A A45U to A21C U59C, the yeast fitness rises from 0.546 to 0.777.

A20U C27G C49A and A21C U26G A65G A69C cannot be ordered by yeast fitness: at most 0.5 for the first, at most 0.5 for the second.

Compared with A21G A36G A40C A42C, A20U G63C is higher in yeast fitness: at most 0.5 for the first, 0.649 for the second.

First: A21C C27U A45C C49U
Second: A21C C22U
The yeast fitness of the first is lower: at most 0.5 for the first, 0.664 for the second.

First: A21C C22G
Second: A21G C22A C29A C61U
The yeast fitness of the first is higher: 0.564 for the first, at most 0.5 for the second.

A21G C24A A69U A70G and A20U C29U C30G C34A U35A G48C cannot be ordered by yeast fitness: at most 0.5 for the first, at most 0.5 for the second.

First: A21C A43G C60G A65G
Second: A21C A45U G52C
The yeast fitness of the first is lower: at most 0.5 for the first, 0.581 for the second.

First: A21C A42U G44C U53C
Second: A21G C22U C30G G51A A69U
The yeast fitness of the first is lower: at most 0.5 for the first, 0.551 for the second.

Compared with A21G A42U G56A C61U, A21C C31U is higher in yeast fitness: at most 0.5 for the first, 0.733 for the second.

Compared with A21C C31A, A21C A45C is higher in yeast fitness: 0.725 for the first, 0.73 for the second.

Compared with A21G C22U C46U G56C, A21C A70C is higher in yeast fitness: at most 0.5 for the first, 0.798 for the second.

First: A21C C30U A45G
Second: A21C C46U G67A
The yeast fitness of the first is lower: at most 0.5 for the first, 0.619 for the second.

Going from A21G A36G C60U to A20U G50A U59C, the yeast fitness rises from 0.531 to 0.619.

Going from A21C C46U to A20U C27U C61G, the yeast fitness falls from 0.909 to 0.647.

Going from A21C C31A C33G A45G G48A A65U to A20U C60G, the yeast fitness rises from at most 0.5 to 0.691.

Going from A20U G48A to A21C C31G C62U A69G, the yeast fitness falls from 0.922 to at most 0.5.

A21C C22G U32A G56C and A20U C27A A40C C46A cannot be ordered by yeast fitness: at most 0.5 for the first, at most 0.5 for the second.

Going from A20U C46U A69G to A21C C27U, the yeast fitness falls from 0.893 to 0.774.

Compared with A21C C27G, A21G A42G is higher in yeast fitness: 0.537 for the first, 0.714 for the second.

Compared with A20U G50A A57U C60G A65U, A20U G44A C60A is lower in yeast fitness: 0.531 for the first, at most 0.5 for the second.

A20U C55U A57C and A21G C22G G25A G63A cannot be ordered by yeast fitness: at most 0.5 for the first, at most 0.5 for the second.

First: A21C C30G U54C C55G A70G
Second: A21C C46G C49G
The yeast fitness of the first is lower: at most 0.5 for the first, 0.655 for the second.

A20U C34U G58C and A21C C24U C46U C60U cannot be ordered by yeast fitness: at most 0.5 for the first, at most 0.5 for the second.

First: A21G A37U C66U
Second: A21G A57C
The yeast fitness of the first is lower: at most 0.5 for the first, 0.709 for the second.

A20U C31G A36C A45G A70U and A21G C22A C62U C66A cannot be ordered by yeast fitness: at most 0.5 for the first, at most 0.5 for the second.

Compared with A20U C27G C29A, A20U C29G C49G G63C is higher in yeast fitness: at most 0.5 for the first, 0.543 for the second.

A20U C27G C30G A36C A70U and A21C C62G A65C cannot be ordered by yeast fitness: at most 0.5 for the first, at most 0.5 for the second.

First: A20U C27U U32C G52C
Second: A20U C34G A36C C55U
The yeast fitness of the first is lower: at most 0.5 for the first, 0.528 for the second.

A21C C30U U32G U53C G67A and A21C C24U U32A G41A C62G cannot be ordered by yeast fitness: at most 0.5 for the first, at most 0.5 for the second.

A21C U28G A43C G52C and A21C G23U C62U A65G cannot be ordered by yeast fitness: at most 0.5 for the first, at most 0.5 for the second.

Going from A21G A37C A43U to A20U G38C C46A, the yeast fitness falls from 0.618 to at most 0.5.

Compared with A21C C46U A65U, A21C C29A G52A C55G A57C A69C is lower in yeast fitness: 0.556 for the first, at most 0.5 for the second.

Compared with A20U C33A G44A C62U, A21C C61G is higher in yeast fitness: at most 0.5 for the first, 0.585 for the second.

Going from A21C C29U A43G C66U to A20U G67C, the yeast fitness rises from at most 0.5 to 0.732.

Going from A20U G67A to A21C U26C A57U, the yeast fitness falls from 0.657 to at most 0.5.

A20U G48C U53C G68C and A21C G23U G48C cannot be ordered by yeast fitness: at most 0.5 for the first, at most 0.5 for the second.

Going from A21C C46G A65U to A21C G56A, the yeast fitness rises from 0.658 to 0.946.

Compared with A20U G38C A45C C60G, A21C C27G U28A C29U C34U is higher in yeast fitness: at most 0.5 for the first, 0.525 for the second.

Going from A21C C62U G68C to A21C C27G G39C, the yeast fitness falls from 0.601 to at most 0.5.

First: A20U G67A A70G
Second: A21C C24A C49U
The yeast fitness of the first is higher: 0.882 for the first, at most 0.5 for the second.

Compared with A21G A36G A65C, A21C C24U U32A C62G G63A is lower in yeast fitness: 0.664 for the first, at most 0.5 for the second.

Going from A21C A40G to A21C A40U, the yeast fitness falls from 0.818 to 0.807.

Compared with A21C C29U C31G A43U A65U, A21C G48C is higher in yeast fitness: 0.593 for the first, 0.788 for the second.

A20U C34U C46U G51A C66U and A21C C29A G41A U54A cannot be ordered by yeast fitness: at most 0.5 for the first, at most 0.5 for the second.

Compared with A21C C29U A57C, A20U C46G G51C C61U is lower in yeast fitness: 0.558 for the first, at most 0.5 for the second.

First: A20U G39C A40G C49U C55G
Second: A21C G58C A65U
The yeast fitness of the first is lower: at most 0.5 for the first, 0.521 for the second.

A20U G38C G68U and A20U G25C C49G A65C A70U cannot be ordered by yeast fitness: at most 0.5 for the first, at most 0.5 for the second.

Compared with A21C C27G U28A C29U C34U C62U G63C, A20U U26A C62U is higher in yeast fitness: at most 0.5 for the first, 0.542 for the second.

First: A20U G68A A69C
Second: A21G C22U A57G
The yeast fitness of the first is higher: 0.639 for the first, 0.614 for the second.

A20U C24G C49G and A21G A45G C46G A70U cannot be ordered by yeast fitness: at most 0.5 for the first, at most 0.5 for the second.

First: A20U G41C
Second: A20U U47G
The yeast fitness of the first is higher: 0.753 for the first, 0.611 for the second.

First: A20U C30G
Second: A20U C62U A69C
The yeast fitness of the first is lower: 0.61 for the first, 0.686 for the second.

Going from A20U C34A C55G C66A to A21G C22U G63A, the yeast fitness rises from 0.561 to 0.572.

Going from A21C A57G to A21C A57C, the yeast fitness falls from 0.708 to 0.548.

Going from A21C C22G G38C to A21C G23A G58C A65U, the yeast fitness falls from 0.52 to at most 0.5.

First: A20U C66U A70U
Second: A21C C22U C31U C33U
The yeast fitness of the first is higher: 0.646 for the first, at most 0.5 for the second.

Compared with A20U G23A A36U, A20U C46U is higher in yeast fitness: 0.515 for the first, 0.995 for the second.

A21C C24G G68C and A20U C27G C29A A57G A65G cannot be ordered by yeast fitness: at most 0.5 for the first, at most 0.5 for the second.

First: A21G C22A C49A G56C
Second: A20U C49G
The yeast fitness of the first is lower: at most 0.5 for the first, 0.752 for the second.

First: A20U C31A G41A
Second: A21C G58C
The yeast fitness of the first is lower: at most 0.5 for the first, 0.84 for the second.

Compared with A20U G44C C60A, A20U U47A A70C is lower in yeast fitness: 0.617 for the first, 0.536 for the second.

First: A21C C34A A37G
Second: A20U C33A G41C
The yeast fitness of the first is higher: 0.513 for the first, at most 0.5 for the second.

Going from A20U G23A A36U A65U to A20U C34A, the yeast fitness rises from at most 0.5 to 0.7.

Going from A20U C34U to A20U C34G, the yeast fitness rises from 0.652 to 0.68.

Going from A21C C33G G39A to A21C C27A C33U, the yeast fitness rises from at most 0.5 to 0.906.

Going from A21C C61G C62G to A21G C22G U53C C55G, the yeast fitness rises from at most 0.5 to 0.698.

Variant A21C C46U A69C has a yeast fitness of 0.668.
